{"source": "ChEMBL document CHEMBL1124068", "about": "“5-Methyl-2-pyrrolidone analogues of oxotremorine as selective muscarinic agonists” (J Med Chem, 1988)", "key": {"Mus musculus [1]": {"system": "Mus musculus", "test": "Central muscarinic activity administered intraperitoneally to mice, expressed as hypothermia", "format": "functional", "details": "ip", "procedure,_shortened": "(§1)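 Rectal temperature (probe ~25 mm) in male Swiss-Webster mice (24-32 g) after ip dosing at 20.5 ± 1.0 °C; six mice per dose, five to six doses, readings every 20 min for 3 h. Maximal fall from pretreatment used; ED50 from logistic fit.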"}, "Mus musculus [2]": {"system": "Mus musculus", "test": "Muscarinic activity administered intraperitoneally to mice, expressed as salivation", "format": "functional", "details": "ip", "procedure,_shortened": "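Male Swiss-Webster mice (24-32 g) dosed ip at 20.5 ± 1.0 °C; salivation judged by pressing mouth onto absorbent tissue; threshold dose estimated by up-and-down method.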"}, "Mus musculus [3]": {"system": "Mus musculus", "test": "Central muscarinic activity administered intraperitoneally to mice, expressed as analgesia", "format": "functional", "details": "ip", "procedure,_shortened": "(§2)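 Male Swiss-Webster mice (24-32 g), ip, 20.5 ± 1.0 °C; tail-flick test, 15 s cut-off, groups of ten at three to four dose levels. Reaction time above control mean plus 3 SD counted as increased; ED50 by probit analysis.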"}, "Cavia porcellus [4]": {"species_on_record": "Cavia porcellus", "test": "Maximum contractile response relative to that elicited by carbachol was measured in guinea pig ileum", "format": "functional", "procedure,_shortened": "(§3)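 Isolated guinea pig ileum in Tyrode solution (pH 7.4) with 0.3 mM hexamethonium, 37 °C; isotonic contractions at 1 g tension. Cumulative agonist concentration-response curves, concentration raised stepwise by factor 2.15; maxima expressed relative to carbachol.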"}, "Cavia porcellus [5]": {"species_on_record": "Cavia porcellus", "test": "Efficacy relative to that of carbachol (guinea pig urinary bladder)", "format": "functional"}, "Cavia porcellus [6]": {"species_on_record": "Cavia porcellus", "test": "Efficacy relative to that of carbachol", "format": "functional"}, "Cavia porcellus [7]": {"species_on_record": "Cavia porcellus", "test": "Concentration that elicits 50% of its own maximum contractile response in guinea pig urinary bladder", "format": "functional", "procedure,_shortened": "(§4)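 Guinea pig bladder strips in Krebs-Henseleit solution (pH 7.4) with 0.3 mM hexamethonium, 37 °C; isotonic recording at 1 g tension; cumulative agonist additions increased by factor 3.16; responses referenced to carbachol.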"}, "Cavia porcellus [8]": {"species_on_record": "Cavia porcellus", "test": "Maximum contractile response relative to that elicited by carbachol was measured in guinea pig urinary bladder", "format": "functional", "procedure,_shortened": "as §4"}, "Cavia porcellus [9]": {"species_on_record": "Cavia porcellus", "test": "Equilibrium dissociation constant receptor complex, measured in guinea pig urinary bladder", "format": "functional"}, "Cavia porcellus [10]": {"species_on_record": "Cavia porcellus", "test": "Equilibrium dissociation constant receptor complex, measured in guinea pig ileum", "format": "functional"}, "Cavia porcellus [11]": {"species_on_record": "Cavia porcellus", "test": "Concentration that elicits 50% of its own maximum contractile response in guinea pig ileum", "format": "functional", "procedure,_shortened": "as §3"}, "[12]": {"test": "Acute toxicity administered intraperitoneally to mice", "format": "organism-based", "details": "mouse, in vivo, ip"}, "Mus musculus [13]": {"system": "Mus musculus", "test": "Tremorolytic activity administered intraperitoneally to mice", "format": "functional", "details": "ip", "procedure,_shortened": "(§5)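 Antagonists given ip to groups of six or more male Swiss-Webster mice (24-32 g), six untreated controls; 20 min later iv oxotremorine ED50 for grade 2 intermittent spontaneous tremor found by up-and-down method. Dose doubling oxotremorine ED50 derived by linear regression; values are means ± standard errors.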"}, "Mus musculus [14]": {"system": "Mus musculus", "test": "Central muscarinic activity administered intraperitoneally to mice, expressed as hypothermia; d = no effect was observed", "format": "functional, organism-based", "procedure,_shortened": "as §1"}, "Mus musculus [15]": {"system": "Mus musculus", "test": "Tremorolytic activity administered intraperitoneally to mice; c = no significant blockade was observed", "format": "functional, organism-based", "procedure,_shortened": "as §5"}, "Mus musculus [16]": {"system": "Mus musculus", "test": "Central muscarinic activity administered intraperitoneally to mice, expressed as analgesia; d = no effect was observed", "format": "functional, organism-based", "procedure,_shortened": "as §2"}}, "note": "The source made the active and inactive calls.", "data": [{"compound": "O=C1CCCN1CC#CCN1CCCC1", "note": "[OXOTREMORINE]", "values": [{"measurement": "ED50", "setting": "Mus musculus [1]", "result": 0.22, "unit": "µmol/kg"}, {"measurement": "ED50", "setting": "Mus musculus [2]", "result": 0.29, "unit": "µmol/kg"}, {"measurement": "ED50", "setting": "Mus musculus [3]", "result": 0.05, "unit": "µmol/kg"}]}, {"compound": "C[N+](C)(C)CCOC(N)=O.[Cl-]", "note": "[CARBACHOL]", "values": [{"measurement": "Emax", "setting": "Cavia porcellus [4]", "result": 100}, {"measurement": "Relative efficacy", "setting": "Cavia porcellus [5]", "result": 1}, {"measurement": "Relative efficacy", "setting": "Cavia porcellus [6]", "result": 1}, {"measurement": "EC50", "setting": "Cavia porcellus [7]", "result": 900, "unit": "nM"}, {"measurement": "Emax", "setting": "Cavia porcellus [8]", "result": 100}, {"measurement": "Kd", "setting": "Cavia porcellus [9]", "result": 17000, "unit": "nM"}, {"measurement": "Kd", "setting": "Cavia porcellus [10]", "result": 14100, "unit": "nM"}, {"measurement": "EC50", "setting": "Cavia porcellus [11]", "result": 110, "unit": "nM"}]}, {"compound": "CC(=O)N(C)C(C)C#CCN1CCCC1", "note": "(centres undefined)", "values": [{"measurement": "Emax", "setting": "Cavia porcellus [4]", "result": 82.6}, {"measurement": "Relative efficacy", "setting": "Cavia porcellus [6]", "result": 0.012}, {"measurement": "ED50", "setting": "Mus musculus [1]", "result": 0.75, "unit": "µmol/kg"}, {"measurement": "LD50", "setting": "[12]", "result": 665, "unit": "µmol/kg"}, {"measurement": "Emax", "setting": "Cavia porcellus [8]", "result": "<5"}, {"measurement": "Kd", "setting": "Cavia porcellus [9]", "result": 140, "unit": "nM"}, {"measurement": "Kd", "setting": "Cavia porcellus [10]", "result": 240, "unit": "nM"}, {"measurement": "EC50", "setting": "Cavia porcellus [11]", "result": 190, "unit": "nM"}, {"measurement": "ED50", "setting": "Mus musculus [2]", "result": 0.65, "unit": "µmol/kg"}, {"measurement": "ED50", "setting": "Mus musculus [13]", "result": 0.63, "unit": "µmol/kg"}, {"measurement": "ED50", "setting": "Mus musculus [3]", "result": 0.37, "unit": "µmol/kg"}]}, {"compound": "CC1CCC(=O)N1CC#CCN1CCCC1", "note": "(centres undefined)", "values": [{"measurement": "LD50", "setting": "[12]", "result": 107, "unit": "µmol/kg"}, {"measurement": "ED50", "setting": "Mus musculus [13]", "result": 0.36, "unit": "µmol/kg"}]}, {"compound": "CC1CCC(=O)N1CC#CCN1CCC1", "note": "(centres undefined)", "values": [{"measurement": "Emax", "setting": "Cavia porcellus [4]", "result": 90}, {"measurement": "Relative efficacy", "setting": "Cavia porcellus [5]", "result": 0.022}, {"measurement": "Relative efficacy", "setting": "Cavia porcellus [6]", "result": 0.02}, {"measurement": "ED50", "setting": "Mus musculus [1]", "result": 4.9, "unit": "µmol/kg"}, {"measurement": "LD50", "setting": "[12]", "result": 192, "unit": "µmol/kg"}, {"measurement": "EC50", "setting": "Cavia porcellus [7]", "result": 4600, "unit": "nM"}, {"measurement": "Emax", "setting": "Cavia porcellus [8]", "result": 21.4}, {"measurement": "Kd", "setting": "Cavia porcellus [9]", "result": 580, "unit": "nM"}, {"measurement": "Kd", "setting": "Cavia porcellus [10]", "result": 520, "unit": "nM"}, {"measurement": "EC50", "setting": "Cavia porcellus [11]", "result": 230, "unit": "nM"}, {"measurement": "ED50", "setting": "Mus musculus [2]", "result": 1.3, "unit": "µmol/kg"}, {"measurement": "ED50", "setting": "Mus musculus [13]", "result": 4.6, "unit": "µmol/kg"}, {"measurement": "ED50", "setting": "Mus musculus [3]", "result": 0.71, "unit": "µmol/kg"}]}, {"compound": "CCN(C)CC#CCN1C(=O)CCC1C", "note": "(centres undefined)", "values": [{"measurement": "Emax", "setting": "Cavia porcellus [4]", "result": 0}, {"measurement": "LD50", "setting": "[12]", "result": 636, "unit": "µmol/kg"}, {"measurement": "Emax", "setting": "Cavia porcellus [8]", "result": 0}, {"measurement": "Kd", "setting": "Cavia porcellus [9]", "result": 2500, "unit": "nM"}, {"measurement": "Kd", "setting": "Cavia porcellus [10]", "result": 1800, "unit": "nM"}, {"measurement": "ED50", "setting": "Mus musculus [13]", "result": 6.7, "unit": "µmol/kg"}]}, {"compound": "CC1CCC(=O)N1CC#CC[N+](C)(C)C.[I-]", "note": "(centres undefined)", "values": [{"measurement": "Emax", "setting": "Cavia porcellus [4]", "result": 100}, {"measurement": "Relative efficacy", "setting": "Cavia porcellus [5]", "result": 0.062}, {"measurement": "Relative efficacy", "setting": "Cavia porcellus [6]", "result": 0.057}, {"measurement": "ED50", "setting": "Mus musculus [14]", "result": "inactive"}, {"measurement": "LD50", "setting": "[12]", "result": 33.6, "unit": "µmol/kg"}, {"measurement": "ED50", "setting": "Mus musculus [15]", "result": "inactive"}, {"measurement": "ED50", "setting": "Mus musculus [16]", "result": "inactive"}, {"measurement": "EC50", "setting": "Cavia porcellus [7]", "result": 2000, "unit": "nM"}, {"measurement": "Emax", "setting": "Cavia porcellus [8]", "result": 71.4}, {"measurement": "Kd", "setting": "Cavia porcellus [9]", "result": 2800, "unit": "nM"}, {"measurement": "Kd", "setting": "Cavia porcellus [10]", "result": 1700, "unit": "nM"}, {"measurement": "EC50", "setting": "Cavia porcellus [11]", "result": 180, "unit": "nM"}, {"measurement": "ED50", "setting": "Mus musculus [2]", "result": 12, "unit": "µmol/kg"}]}, {"compound": "CC[N+](C)(C)CC#CCN1C(=O)CCC1C.[I-]", "note": "(centres undefined)", "values": [{"measurement": "Emax", "setting": "Cavia porcellus [4]", "result": 28.7}, {"measurement": "Relative efficacy", "setting": "Cavia porcellus [6]", "result": 0.0036}, {"measurement": "LD50", "setting": "[12]", "result": 176, "unit": "µmol/kg"}, {"measurement": "ED50", "setting": "Mus musculus [15]", "result": "No significant blockade"}, {"measurement": "Emax", "setting": "Cavia porcellus [8]", "result": 0}, {"measurement": "Kd", "setting": "Cavia porcellus [9]", "result": 3500, "unit": "nM"}, {"measurement": "Kd", "setting": "Cavia porcellus [10]", "result": 4900, "unit": "nM"}, {"measurement": "EC50", "setting": "Cavia porcellus [11]", "result": 3200, "unit": "nM"}]}, {"compound": "CN1[C@@H]2CC[C@H]1C[C@@H](OC(=O)C(CO)c1ccccc1)C2", "note": "(some centres undefined) [ATROPINE]", "values": [{"measurement": "ED50", "setting": "Mus musculus [13]", "result": 0.57, "unit": "µmol/kg"}]}, {"compound": "CC1CCC(=O)N1CC#CCN(C)C", "note": "(centres undefined)", "values": [{"measurement": "Emax", "setting": "Cavia porcellus [4]", "result": 102}, {"measurement": "Relative efficacy", "setting": "Cavia porcellus [5]", "result": 0.064}, {"measurement": "Relative efficacy", "setting": "Cavia porcellus [6]", "result": 0.04}, {"measurement": "ED50", "setting": "Mus musculus [1]", "result": 13.1, "unit": "µmol/kg"}, {"measurement": "LD50", "setting": "[12]", "result": 402, "unit": "µmol/kg"}, {"measurement": "EC50", "setting": "Cavia porcellus [7]", "result": 15000, "unit": "nM"}, {"measurement": "Emax", "setting": "Cavia porcellus [8]", "result": 58.1}, {"measurement": "Kd", "setting": "Cavia porcellus [9]", "result": 11800, "unit": "nM"}, {"measurement": "Kd", "setting": "Cavia porcellus [10]", "result": 4300, "unit": "nM"}, {"measurement": "EC50", "setting": "Cavia porcellus [11]", "result": 910, "unit": "nM"}, {"measurement": "ED50", "setting": "Mus musculus [2]", "result": 4, "unit": "µmol/kg"}, {"measurement": "ED50", "setting": "Mus musculus [13]", "result": 22.8, "unit": "µmol/kg"}, {"measurement": "ED50", "setting": "Mus musculus [3]", "result": 1.5, "unit": "µmol/kg"}]}, {"compound": "CCN(CC)CC#CCN1C(=O)CCC1C", "note": "(centres undefined)", "values": [{"measurement": "Emax", "setting": "Cavia porcellus [4]", "result": 0}, {"measurement": "LD50", "setting": "[12]", "result": 720, "unit": "µmol/kg"}, {"measurement": "Emax", "setting": "Cavia porcellus [8]", "result": 0}, {"measurement": "Kd", "setting": "Cavia porcellus [9]", "result": 2100, "unit": "nM"}, {"measurement": "Kd", "setting": "Cavia porcellus [10]", "result": 1100, "unit": "nM"}, {"measurement": "ED50", "setting": "Mus musculus [13]", "result": 5.1, "unit": "µmol/kg"}]}]}
